Assay results as given in the EternaBench riboswitch data.

System: MS2 coat protein
Test: apparent Kd, MS2 coat protein; higher = weaker binding; RNA-MaP array; FMN 200 µM where present
Method in brief: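 The apparent Kd is reported as the median of filtered per-cluster binding-curve fits. To get these curves, designs transcribed by stalled E. coli RNA polymerase on Illumina sequencing-chip clusters were titrated with SNAP-549-labelled MS2 coat protein from 0.7 or 1.5 nM, doubling to 3 µM. Titrations were run without and then with constant ligand in 100 mM Tris-HCl pH 7.5, 80 mM KCl, 4 mM MgCl2, BSA, DTT, yeast tRNA and Tween-20, and green signal was normalised to red-channel RNA signal and control-cluster median Fmax.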

[1] = designed as: OFF switch for flavin mononucleotide, no ligand
[2] = ligand present: flavin mononucleotide, designed as: OFF switch for flavin mononucleotide
[3] = designed as: ON switch for flavin mononucleotide, no ligand
[4] = ligand present: flavin mononucleotide, designed as: ON switch for flavin mononucleotide

GUGCGGAACCUAGGAUAUCCGGCAUGGACAGGUGGUAAGUCUCCCACAUGAGGAUCACCCAUGUAGGAGAAGGAGGAUCACGGA
apparent Kd [1]: 6.46 nM | apparent Kd [2]: 6.07 nM

CAUGUCCUCACAGGAUAUGCACCACUUUGUGGUGCAGAAGGGUGGUAACAUGAGGAUCACCCAUGUGGACAUGAUAUAUUUAAU
apparent Kd [3]: 523 nM | apparent Kd [4]: 294 nM

AGAUAUGAUGCAGGAUAUCUAUCUUGAAUGAGGAGAGAAGGGCAAGCAGAGAGAUAAGCCUUAUGACAUGAGGAUCACCCAUGU
apparent Kd [1]: 10.2 nM | apparent Kd [2]: 8.61 nM

GCAGCGUAUGUAGGAUAUCGGUCAGUUUCUGAUCGAGAAGGACAUGAGGAUCACCCAUGUAAAUUACCGACUUUGUCGGGUUGC
apparent Kd [1]: 10.2 nM | apparent Kd [2]: 20.1 nM

CUGCUUCCCAGUAUGGGUAUUUUUACAGAAGGCCAGGCACAUGAGGAUCACCCAUGUCAAGUUUUGGAGGAUAUGUUAUUGUCG
apparent Kd [3]: 8.53 nM | apparent Kd [4]: 4.72 nM

AAUCCACAUGAGGAUCACCCAUGUCAGGAUAUCGCGCGCGCGUUUUCGGUCUUUCGCGCGAGAAGGGACGACUG
apparent Kd [1]: 16.1 nM | apparent Kd [2]: 18.8 nM

ACAUGAGGAUCACCCAUGUUAAGCGAGGAUAUUUCACUGCACAUGAGGUUCGCCCAUGUCCUGCGGAAGAAGGUGCGAAUAAUU
apparent Kd [3]: 33.4 nM | apparent Kd [4]: 17.1 nM

AAGAUGCCUCCUGCUGGUGGGAGACAUGAGGAUCACCCAUGUCAGGAUAUCGGUUAAAGAGGACACGAGAAGGGACAGGAGUAC
apparent Kd [1]: 8.19 nM | apparent Kd [2]: 9.23 nM

GCCAUCGCAUGAGGAUAUGCUCCCGUUUCGGGAGCAGAAGGCAUGUCAUAAGACAUGAGGAUCACCCAUGUAGUUUAGAUGGCA
apparent Kd [3]: 234 nM | apparent Kd [4]: 11.1 nM

UAUUUUAACUAAGGAUAUCUAUAUUAUUUUGAAACAUGAGGAUCACCCAUGUUCAUGGGAUUAUAAGAGAAGGUAGAUGAAUAA
apparent Kd [3]: 27.5 nM | apparent Kd [4]: 11.7 nM

UUUUGACAUGAGGAUCACCCAUGUGAGGAUAUGAUGCGAUCGUCGAAAGACGAUAGCAUCAGAAGGCACAUAUG
apparent Kd [1]: 112 nM | apparent Kd [2]: 336 nM

GGGAUCACCGUCAGGAUAUGUGACCGUACUAUCGGGCAGAAGGGACAUGAGGAUCACCCAUGUUGUCGUAGACU
apparent Kd [1]: 20.7 nM | apparent Kd [2]: 58.1 nM

AAAAUUUAUUGAGGAUAUUCAUACACUGUAUACGGAGAAGGCAAACAAUCAUGAGGACAUGAGGAUCACCCAUGUUGUGACCAU
apparent Kd [3]: 18.5 nM | apparent Kd [4]: 12.2 nM

AUCAGCUCGUCAGGAUAUACGUCACUGCGUCAGUAGUGUGGUAAGAUCACAUGAGGAUCACCCAUGUAGAAGGGACGAGCUGAU
apparent Kd [1]: 14.5 nM | apparent Kd [2]: 284 nM

UAUUGAUAAUAUUUUAACAUGAGGAUCACCCAUGUCGCUAGACAGGAUAUAUUUUAUUUGUUUAAGUAGAAGGGUCGUAGAUUU
apparent Kd [3]: 200 nM | apparent Kd [4]: 152 nM

GAAAAUACAUGAGGAUCACCCAUGUAGGAUAUCGCUAUUGUAAUCAUGUUACAUGAUUACAAUAGCGAGAAGGACGUGAGAAAG
apparent Kd [1]: 24.7 nM | apparent Kd [2]: 22.3 nM

AGGUCAACCACAGGAUAUGGCUAGCAUAGCUAGCCAGAAGGGUGGUCGUAACCAUGUAAAUACAUGAGGAUCACCCAUGUAUCC
apparent Kd [3]: 235 nM | apparent Kd [4]: 66.5 nM

GGAUAGGACAGAGGAUAUGCCGAUAGGAUCUACUAUCGAAGAAUCCUCACAUGAGGAUCACCCAUGUAGAAGGCUGUCCUAUCG
apparent Kd [1]: 23.8 nM | apparent Kd [2]: 131 nM

AGUUUGUUUGAGAAGGUGAAGUGGAAACAUGAGGAUCACCCAUGUAUUAGGAAGCCUGGUUUUGUCAAGGAUAUCGGGUAAACA
apparent Kd [4]: 13.9 nM

GGAAAACAUGAGGAUCACCCAUGUGAGGAUAUCGAUGUCCAACCCAAAGUGCGGGACUCGAGAAGGCACUUGGA
apparent Kd [1]: 45.7 nM | apparent Kd [2]: 31.5 nM

CUACCUUAUGAGAAGGCGAUUAUGAAACAUGAUCGAGGAUAUCAUGUAAACAUGAGGAUCACCCAUGUAUGGGUAUUAUGGUAA
apparent Kd [3]: 211 nM | apparent Kd [4]: 32.8 nM

GUGUACAGAGGAUAUACAUGGGCAUGGAAACAUGCAUCUUCACAUGAGGAUCACCCAUGUAGAAGGCUGUACAC
apparent Kd [1]: 34.7 nM | apparent Kd [2]: 21.3 nM

ACCAUGUAAGGAUAUGCGCGGCCCUAAAUCAAUGAGCAAGCGCAGAAGGUACAUGAGGAUCACCCAUGUCACCG
apparent Kd [1]: 16.6 nM | apparent Kd [2]: 51.4 nM

AAACACAAACAUGAGGAUCACCCAUGUUAUGAAGAUACUGGGAGAAGGGCGAUUGCAAAGCAAUCGCAGGAUAUUCGUAUUGUG
apparent Kd [3]: 50.4 nM | apparent Kd [4]: 14.5 nM

AGAUGGUAGAGAGGAUAUCAUGUGCUGACAUGAGGAUCACCCAUGUAGGGACGUCGGUCCAAUUAUGAGAAGGCUCUACCAUCA
apparent Kd [3]: 81.7 nM | apparent Kd [4]: 50.8 nM

CUAGUAUAUCAGGAUAUGAUUUUGUGUAGUUGGUCAGAAGGGAUGACAUGAGGAUCACCCAUGUUAAGGGAUGA
apparent Kd [1]: 94.2 nM | apparent Kd [2]: 108 nM

UGUGCGUAUGUGAGGAUAUGCUGGUCCUUGGAUCGGCAGAAGGCACAUGAGGAUCACCCAUGUGGUGUCGUUCC
apparent Kd [1]: 144 nM | apparent Kd [2]: 57.8 nM

GCACAUUUGUAAGGAUAUACAACAUGAGGAUCACCCAUGUGUUGGAAUUUAGUAGAAGGUACAGACAUGAGGAUCACUUUUGUA
apparent Kd [3]: 174 nM | apparent Kd [4]: 102 nM
